Screening results as filed in PubChem.
RGS4 inh: inhibitors of human RGS4. HEK293 M3R/RGS4 inducible, Fluo-4 calcium flux; hits give high values; triggered by carbachol at its EC20. B-score at 10 µM. P49798. 310,000 compounds, 0.45% hits;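 active means B-score, a plate-corrected calcium signal, over three deviations above library mean, with baseline fluorescence within five deviations of library mean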;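 further: RGS4 expression induced by doxycycline in cells with stable M3 receptor; B-score is computed from the integrated fluorescence ratio over baseline after carbachol; higher B-score means a larger calcium signal and so more RGS4 inhibition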
Target sequence (P49798 whole entry, looked up): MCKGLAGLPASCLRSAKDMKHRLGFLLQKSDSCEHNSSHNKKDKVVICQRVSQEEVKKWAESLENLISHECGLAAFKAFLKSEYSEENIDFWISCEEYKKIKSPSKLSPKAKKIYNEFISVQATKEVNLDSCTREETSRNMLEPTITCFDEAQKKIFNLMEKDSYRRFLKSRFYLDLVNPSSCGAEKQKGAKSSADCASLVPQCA
MrgX1 antagonist: human MrgX1 receptor antagonism, primary screen | Q96LB2 | MRGX1-HEK293 calcium flux, Fluo-4, BAM8-22 antagonism; hits give low values | B-score at 10 µM | 310,000 compounds, 1.3% hits | AID 588676;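 active means calcium-response B-score plate-corrected more than 3 library SD below zero, starting fluorescence within 5 deviations, no agonist response on first addition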;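 further: peak minus trough fluorescence over baseline after final BAM8-22 challenge near maximal dose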
Target sequence (Q96LB2 whole entry, looked up): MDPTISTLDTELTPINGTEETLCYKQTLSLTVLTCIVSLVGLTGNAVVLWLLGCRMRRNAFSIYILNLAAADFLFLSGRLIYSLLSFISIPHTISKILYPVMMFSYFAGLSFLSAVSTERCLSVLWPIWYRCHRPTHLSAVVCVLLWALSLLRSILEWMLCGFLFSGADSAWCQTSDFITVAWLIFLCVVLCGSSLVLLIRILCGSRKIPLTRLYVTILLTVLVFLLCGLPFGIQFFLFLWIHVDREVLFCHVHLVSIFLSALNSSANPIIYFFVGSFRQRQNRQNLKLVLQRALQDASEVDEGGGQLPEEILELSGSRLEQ
MrgX1 allo act: human MrgX1 positive allosteric modulation, primary screen; MrgX1-HEK293, Fluo-4 calcium flux, FDSS; hits give high values; B-score at 10 µM; 310,000 compounds, 0.63% hits; AID 588675;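 active means plate-corrected calcium response at least 3 library SD above typical, normal starting fluorescence, not activating the receptor alone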;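 further: compound read alongside a low EC10 to EC30 dose of BAM8-22 agonist; peak minus trough fluorescence over baseline measured at the second addition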
MrgX1 ag: agonists of human MrgX1 receptor; Q96LB2; MrgX1-HEK293 cells, Fluo-4 calcium fluorescence, agonist mode; hits give high values; B-score at 10 µM; 310,000 compounds, 0.44% hits; AID 588627;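 active means calcium response B-score plate-corrected fluorescence ratio at least 3 library SD, with starting fluorescence B-score inside 5 SD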
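Material – MrgX1-expressing HEK293 cells · Input – 15,000 cells seeded per well · Dosing – compound as first of three additions · Times – overnight seeding, then 1 h dark dye loading · Measured by – kinetic Fluo-4 NW fluorescence of intracellular calcium · Read-out – B-scored fluorescence response ratio · Benchmarks – positive and negative control wells on each plate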
RGS4 pot: RGS4 potentiation or activation; HEK293 M3R/inducible RGS4, carbachol calcium flux Fluo4; hits give low values; B-score at 10 µM; 310,000 compounds, 0.92% hits; AID 463111;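 active means B-score of the integrated calcium signal more than 4 SD below the library mean, with starting fluorescence not abnormally high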;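 further: negative B-score means reduced calcium response which marks RGS4 activation or potentiation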
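Material: M3R-expressing HEK293 line, RGS4 induced by doxycycline | Schedule: Overnight RGS4 induction, 30 min dye load 37 °C, 20 min compound RT | Measured by: Fluo4 fluorescence kinetic imaging of calcium | Read-out: Integrated calcium ratio converted to B score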
MrgX1 antag conf: human MrgX1 receptor antagonism, re-confirmation screen. remaining BAM8-22 calcium response % of control (hits give low values), % at 10 µM. shares compounds with MrgX1 antagonist. MrgX1-HEK293, BAM8-22 calcium flux, Fluo-4; hits give low values. 2,300 compounds, 19% hits;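 active means remaining agonist calcium response no higher than 100% minus 3 SD of agonist-only control wells, with starting fluorescence near control levels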;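 further: agonist BAM8-22 given at a near maximal EC90 to ECmax level; peak minus minimum fluorescence divided by baseline after agonist addition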
HEK293 Ca flux: counter-screen for MrgX1 antagonists: effect in parental HEK293 cells | shares compounds with MrgX1 antagonist | Fluo-4 calcium fluorescence, FDSS | fluorescence ratio F(max-min)/F0 at 10 µM | 4,000 compounds, 2% hits | AID 624111;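 active means duplicate-averaged calcium fluorescence ratio at least three times the standard deviation of buffer wells, a nonspecific response in parental cells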
HEK293 Ca counter: counter-screen for MrgX1 allosteric activators: effect in parental HEK293 cells | shares compounds with MrgX1 antagonist | parental HEK293 calcium flux, Fluo-4 fluorescence ratio; hits give high values | fluorescence ratio F(max-min)/F0 at 10 µM | 4,000 compounds, 0.4% hits | AID 624114;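 active means calcium fluorescence ratio, averaged over duplicates, at least 3 SD of the buffer-well ratio, meaning a nonspecific response in receptor-free cells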;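 further: untransfected parental HEK293 lacking MrgX1 used as counterscreen for MrgX1 allosteric activators; fluorescence change taken during the second addition on a kinetic imager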
HEK293 Ca cntr2: MrgX1 activator counter-screen hit in parental HEK293 cells; 4,000 compounds, 8.7% hits; shares compounds with MrgX1 antagonist; fluorescence ratio F(max-min)/F0 at 10 µM; Fluo-4 calcium fluorescence (FDSS); hits give high values; AID 624115;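 active means calcium fluorescence ratio at least three times the spread of buffer wells, meaning a non-specific response in parental cells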
Hits are given with their value. Most compounds without a hit are left out; they make up all but 3.5% or so of the library.

COc1ccc(CN(Cc2cc3cccc(C)c3n3nnnc23)C(=O)N2CCOCC2)cc1 was read as RGS4 inh inactive, MrgX1 antagonist inactive, MrgX1 allo act inactive, MrgX1 ag inactive and RGS4 pot inactive.
For CCc1ccc(C2CC(c3ccccc3Cl)Nc3nc(N)nn32)cc1 (stereo not given) the results were RGS4 inh inactive, MrgX1 antagonist -5.1, MrgX1 allo act inactive, MrgX1 ag inactive, RGS4 pot inactive, MrgX1 antag conf inactive, HEK293 Ca flux inactive, HEK293 Ca counter inactive and HEK293 Ca cntr2 inactive.
CCN1CCc2c(OCc3ccc(C)cc3)cccc2C1=O was read as RGS4 inh inactive, MrgX1 antagonist inactive, MrgX1 allo act inactive, MrgX1 ag inactive and RGS4 pot inactive.
For O=C(NCCc1ccccc1)c1ccc(-c2ccccc2Cl)o1 the results were RGS4 inh inactive, MrgX1 antagonist -4.59, MrgX1 allo act inactive, MrgX1 ag inactive, RGS4 pot inactive, MrgX1 antag conf inactive, HEK293 Ca flux inactive, HEK293 Ca counter inactive and HEK293 Ca cntr2 inactive.
`COc1cccc2c1cc1c(=O)n(CC(=O)NCCCN3CCCCC3)nc(C)n12` gave RGS4 inh inactive, MrgX1 antagonist inactive, MrgX1 allo act inactive, MrgX1 ag inactive and RGS4 pot inactive.
O=C(Nc1cccnc1)c1cn(-c2ccccc2)nc1-c1cccs1 was read as RGS4 inh inactive, MrgX1 antagonist inactive, MrgX1 allo act inactive, MrgX1 ag inactive and RGS4 pot inactive.
O=C(NCc1cccs1)c1cc2ccccc2o1 was read as RGS4 inh inactive, MrgX1 antagonist -7.5, MrgX1 allo act inactive, MrgX1 ag inactive, RGS4 pot inactive, MrgX1 antag conf inactive, HEK293 Ca flux inactive, HEK293 Ca counter inactive and HEK293 Ca cntr2 inactive.
Screening CC1(c2ccc(C#N)cc2)NC(=O)N(CC(=O)Nc2cc(S(=O)(=O)N3CCOCC3)ccc2Cl)C1=O (stereo not given) returned RGS4 inh inactive, MrgX1 antagonist -7.33, MrgX1 allo act inactive, MrgX1 ag inactive, RGS4 pot inactive, MrgX1 antag conf inactive, HEK293 Ca flux inactive, HEK293 Ca counter inactive and HEK293 Ca cntr2 inactive.
Screening CCCC1(C)NC(=O)c2ccccc2O1 (stereo not given) returned RGS4 inh inactive, MrgX1 antagonist -4.9, MrgX1 allo act inactive, MrgX1 ag inactive, RGS4 pot inactive, MrgX1 antag conf inactive, HEK293 Ca flux inactive, HEK293 Ca counter inactive and HEK293 Ca cntr2 inactive.
For Cc1ccc(NC(=O)Nc2cccnc2)cc1Cl the results were RGS4 inh inactive, MrgX1 antagonist -4.74, MrgX1 allo act inactive, MrgX1 ag inactive, RGS4 pot inactive, MrgX1 antag conf 80.1%, HEK293 Ca flux inactive, HEK293 Ca counter inactive and HEK293 Ca cntr2 inactive.
COc1ccc(NC(=O)CNS(=O)(=O)c2cccc3nonc23)c(OC)c1 was read as RGS4 inh inactive, MrgX1 antagonist -5.7, MrgX1 allo act inactive, MrgX1 ag inactive, RGS4 pot inactive, MrgX1 antag conf inactive, HEK293 Ca flux inactive, HEK293 Ca counter inactive and HEK293 Ca cntr2 inactive.
O=C(NCCc1ccc(Cl)cc1)C1CCN(S(=O)(=O)N2CCCC2)CC1 was read as RGS4 inh inactive, MrgX1 antagonist -5.7, MrgX1 allo act inactive, MrgX1 ag inactive, RGS4 pot inactive, MrgX1 antag conf inactive, HEK293 Ca flux inactive, HEK293 Ca counter inactive and HEK293 Ca cntr2 inactive.
For COc1ccc(-c2csc3ncnc(N4CCN(c5ccc(OC)cc5)CC4)c23)cc1 the results were RGS4 inh inactive, MrgX1 antagonist inactive, MrgX1 allo act inactive, MrgX1 ag inactive and RGS4 pot inactive.
